Paper PMC6980386 (Traffic (Copenhagen, Denmark), 2019)

Experiments:
[1] = target: truncated huCD4 D1D2 L12A (Homo sapiens, UniProt P01730, L12A); assay: Cell-free in vitro translation and translocation; type: biochemical; settings: 15 μM CADA
Method in brief: (§1)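 Truncated huCD4 D1D2 (lacking glycosylation sites and membrane anchor) was made by PCR and transcribed with T7. Proteinase K protection ran 30 min on ice and was quenched with PMSF. Products were separated by SDS-PAGE and imaged by phosphor imaging. The SP-cleaved band was normalised to the matching control. Data are from 2–5 independent experiments, compared with WT by Welch t test.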

huCD4_1–32-YFP A22V = huCD4_1–32-YFP A22V (Homo sapiens, UniProt P01730, A22V); assay: CADA inhibition of huCD4_1–32-YFP secretion; type: cell-based
Method in brief: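 HEK293T cells were lipofected with human CD4 residues 1–32 fused to the N-terminus of YFP (secreted, no membrane anchor). Test compound was added 6 h post-transfection as 1:5 serial dilutions (50–0.016 μM) for 48 h. Supernatant was captured on GFP-Trap magnetic beads for 1 h, washed in PBS, and YFP was read by flow cytometry. IC50 is 50% of the untreated control, from four-parameter fits of ≥3 replicate experiments. FC is mutant/WT mean IC50.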

huCD4_1–32-YFP V29A = huCD4_1–32-YFP V29A (Homo sapiens, UniProt P01730, V29A); assay: CADA inhibition of huCD4_1–32-YFP secretion; type: cell-based; settings: + less, − more sensitive to CADA
Method in brief: (§2)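 HEK293T cells were grown in DMEM with 10% FBS and 10 mM HEPES, seeded and left to adhere overnight, then transiently transfected with plasmid by Lipofectamine. Test compound was added 6 h after transfection as a 1:5 serial dilution (50 to 0.016 μM) for 48 h. Secreted YFP in the supernatant was captured on GFP-Trap magnetic beads for 1 h, washed with PBS and measured by flow cytometry. IC50 is the concentration that halves the signal relative to the untreated control, taken from a four-parameter fit of at least three replicate experiments. FC is the mutant mean IC50 divided by the WT mean IC50.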

huCD4_1–32-YFP N2A = huCD4_1–32-YFP N2A (Homo sapiens, UniProt P01730, N2A); assay: CADA inhibition of huCD4_1–32-YFP secretion; type: cell-based
Method in brief: as §2

huCD4_1–32-YFP R8A = huCD4_1–32-YFP R8A (Homo sapiens, UniProt P01730, R8A); assay: CADA inhibition of huCD4_1–32-YFP secretion; type: cell-based; settings: read-out: Secreted YFP IC50 (μM) Mean, HEK293T, CADA 48h
Method in brief: as §2

FL huCD4 V5A = FL huCD4 V5A (Homo sapiens, UniProt P01730, V5A); assay: CADA down-modulation of cellular huCD4; type: cell-based
Method in brief: (§3)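 HEK293T cells, seeded overnight in DMEM with 10% serum, 1 mM sodium pyruvate and 0.075% NaHCO₃, were lipofected with full-length human CD4 (WT or mutant). Test compound in DMSO was added 6 h post-transfection as 1:5 serial dilutions (50–0.016 μM) for 48 h. Surface CD4 was stained with FITC/APC anti-CD4 (SK3) and read by flow cytometry. IC50 is 50% of the untreated signal, from four-parameter fits of ≥3 replicate experiments. FC is mutant/WT mean IC50.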

FL huCD4 A17V = FL huCD4 A17V (Homo sapiens, UniProt P01730, A17V); assay: CADA down-modulation of cellular huCD4; type: cell-based
Method in brief: as §3

FL huCD4 R8A = FL huCD4 R8A (Homo sapiens, UniProt P01730, R8A); assay: CADA down-modulation of cellular huCD4; type: cell-based; settings: read-out: Cellular huCD4 IC50 (μM) Mean, HEK293T, CADA 48h
Method in brief: as §3

huCD4_1–32-YFP Q15A = huCD4_1–32-YFP Q15A (Homo sapiens, UniProt P01730, Q15A); assay: CADA inhibition of huCD4_1–32-YFP secretion; type: cell-based
Method in brief: as §2

huCD4_1–32-YFP R3A = huCD4_1–32-YFP R3A (Homo sapiens, UniProt P01730, R3A); assay: CADA inhibition of huCD4_1–32-YFP secretion; type: cell-based
Method in brief: as §2

FL huCD4 K33A = FL huCD4 K33A (Homo sapiens, UniProt P01730, K33A); assay: CADA down-modulation of cellular huCD4; type: cell-based; settings: HEK293T, 48h
Method in brief: as §3

truncated huCD4 D1D2 WT = truncated huCD4 D1D2 WT (Homo sapiens, UniProt P01730); assay: Cell-free in vitro translation and translocation; type: biochemical
Method in brief: as §1

huCD4_1–32-YFP K27A = assay: CADA inhibition of huCD4_1–32-YFP secretion; type: cell-based, human
Method in brief: as §2

huCD4_1–32-YFP L19A = huCD4_1–32-YFP L19A (Homo sapiens, UniProt P01730, L19A); assay: CADA inhibition of huCD4_1–32-YFP secretion; type: cell-based
Method in brief: as §2

[2] = target: truncated huCD4 D1D2 A17V (Homo sapiens, UniProt P01730, A17V); assay: Cell-free in vitro translation and translocation; type: biochemical; settings: 15 μM CADA
Method in brief: as §1

huCD4_1–32-YFP P20A = huCD4_1–32-YFP P20A (Homo sapiens, UniProt P01730, P20A); assay: CADA inhibition of huCD4_1–32-YFP secretion; type: cell-based
Method in brief: as §2

FL huCD4 V29A = FL huCD4 V29A (Homo sapiens, UniProt P01730, V29A); assay: CADA down-modulation of cellular huCD4; type: cell-based
Method in brief: as §3

huCD4_1–32-YFP V28A = huCD4_1–32-YFP V28A (Homo sapiens, UniProt P01730, V28A); assay: CADA inhibition of huCD4_1–32-YFP secretion; type: cell-based
Method in brief: as §2

FL huCD4 Q15A;P20A = FL huCD4 Q15A;P20A (Homo sapiens, UniProt P01730, P20A/Q15A); assay: CADA down-modulation of cellular huCD4; type: cell-based; settings: HEK293T, 48h
Method in brief: as §3

FL huCD4 V13L;A17L = FL huCD4 V13L;A17L (Homo sapiens, UniProt P01730, A17L/V13L); assay: CADA down-modulation of cellular huCD4; type: cell-based; settings: HEK293T, 48h
Method in brief: as §3

FL huCD4 T23A = FL huCD4 T23A (Homo sapiens, UniProt P01730, T23A); assay: CADA down-modulation of cellular huCD4; type: cell-based
Method in brief: as §3

FL huCD4 G4A = FL huCD4 G4A (Homo sapiens, UniProt P01730, G4A); assay: CADA down-modulation of cellular huCD4; type: cell-based
Method in brief: as §3

FL huCD4 R8K = FL huCD4 R8K (Homo sapiens, UniProt P01730, R8K); assay: CADA down-modulation of cellular huCD4; type: cell-based; settings: HEK293T, 48h
Method in brief: as §3

[3] = + less, − more sensitive to CADA
[4] = read-out: Secreted YFP IC50 (μM) Mean, HEK293T, CADA 48h
[5] = read-out: Cellular huCD4 IC50 (μM) Mean, HEK293T, CADA 48h

C=C1CN(S(=O)(=O)c2ccc(C)cc2)CCCN(Cc2ccccc2)CCCN(S(=O)(=O)c2ccc(C)cc2)C1 [CADA, Cyclotriazadisulfonamide]
sensitivity of translocation towards CADA compared to WT [1]: higher sensitivity towards CADA
Secreted YFP FC (fold change of mean IC50 relative to WT) (huCD4_1–32-YFP A22V; [3]): +1.2
IC50 (huCD4_1–32-YFP A22V; [4]): 1.58 µM
Secreted YFP FC (fold change of mean IC50 relative to WT) (huCD4_1–32-YFP V29A): −1.1
Secreted YFP FC (fold change of mean IC50 relative to WT) (huCD4_1–32-YFP N2A; [3]): −3.3
IC50 (huCD4_1–32-YFP N2A; [4]): 0.39 µM
IC50 (huCD4_1–32-YFP R8A): > 50 µM
Cellular huCD4 FC (fold change of mean IC50 relative to WT) (FL huCD4 V5A; [3]): −1.9
IC50 (FL huCD4 V5A; [5]): 0.29 µM
Cellular huCD4 FC (fold change of mean IC50 relative to WT) (FL huCD4 A17V; [3]): +2.5
IC50 (FL huCD4 A17V; [5]): 1.33 µM
IC50 (FL huCD4 R8A): 4.2 µM
Secreted YFP FC (fold change of mean IC50 relative to WT) (huCD4_1–32-YFP Q15A; [3]): >+39
IC50 (huCD4_1–32-YFP Q15A; [4]): > 50 µM
Secreted YFP FC (fold change of mean IC50 relative to WT) (huCD4_1–32-YFP R3A; [3]): +1.6
IC50 (huCD4_1–32-YFP R3A; [4]): 1.99 µM
IC50 (FL huCD4 K33A): > 50000 nM
inhibition of translocation by CADA (truncated huCD4 D1D2 WT; 15 μM CADA vs DMSO, rabbit reticulocyte lysate, ovine microsomes): 75%
effect of CADA on co-translational translocation (truncated huCD4 D1D2 WT; increasing doses of CADA): dose-dependently prevented by CADA
Secreted YFP FC (fold change of mean IC50 relative to WT) (huCD4_1–32-YFP K27A; [3]): >+39
IC50 (huCD4_1–32-YFP K27A; [4]): > 50 µM
Secreted YFP FC (fold change of mean IC50 relative to WT) (huCD4_1–32-YFP L19A; [3]): +3.6
IC50 (huCD4_1–32-YFP L19A; [4]): 4.57 µM
inhibitory effect of CADA on protein translocation compared to WT [2]: significantly reduced
Secreted YFP FC (fold change of mean IC50 relative to WT) (huCD4_1–32-YFP P20A; [3]): >+39
IC50 (huCD4_1–32-YFP P20A; [4]): > 50 µM
Cellular huCD4 FC (fold change of mean IC50 relative to WT) (FL huCD4 V29A; [3]): +1.2
IC50 (FL huCD4 V29A; [5]): 0.63 µM
Secreted YFP FC (fold change of mean IC50 relative to WT) (huCD4_1–32-YFP V28A; [3]): −1.8
IC50 (huCD4_1–32-YFP V28A; [4]): 0.72 µM
sensitivity to CADA (FL huCD4 Q15A;P20A): no longer responded to CADA
sensitivity to CADA (FL huCD4 V13L;A17L): nearly full resistance to CADA
Cellular huCD4 FC (fold change of mean IC50 relative to WT) (FL huCD4 T23A; [3]): +1.6
IC50 (FL huCD4 T23A; [5]): 0.87 µM
Cellular huCD4 FC (fold change of mean IC50 relative to WT) (FL huCD4 G4A; [3]): −1.5
IC50 (FL huCD4 G4A; [5]): 0.35 µM
sensitivity to CADA (FL huCD4 R8K): restored full sensitivity to CADA
